Blank lines part the entries; values can stand above or below the molecule they belong to. The source made the active and inactive calls. No cut-off for these calls is given here.
Assays:
CDK9/cyclin T1 [1] = biological target: T1, CDK9/cyclin T1 (Homo sapiens, UniProt P50750); test: Inhibition of CDK9/CycT1 (unknown origin) expressed in HEK293 cells using GST-CTDII as substrate
CDK9/cyclin T1 [2] = biological target: T1, CDK9/cyclin T1; test: Inhibition of CDK9/CycT1 (unknown origin); format: protein-complex assay
CDK9/cyclin T1 [3] = biological target: T1, CDK9/cyclin T1; test: Inhibition of CDK9/CycT1 (unknown origin) using TAMRA-Rbtide and ATP as substrate after 1 hr; format: protein-complex assay
[4] = biological target: Cyclin-dependent kinase 2/cyclin E1 (Homo sapiens) (UniProt P24864+P24941); test: Inhibition of CDK2/CycE (unknown origin) using FAM labeled peptide as substrate at 1 uM by IMAP FAM FP assay; format: protein-complex assay
Outline: (§1)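 Run by contract partners as an IMAP fluorescence polarization assay. […] Enzyme amount was set to give 50% substrate turnover. Compounds were added in DMSO, IMAP binding solution added after the kinase step, then FP read.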

[5] = biological target: Cyclin-dependent kinase 4/cyclin D1 (Homo sapiens) (UniProt P11802+P24385); test: Inhibition of CDK4/CycD1 (unknown origin) using FAM labeled peptide as substrate at 1 uM by IMAP FAM FP assay; format: protein-complex assay; outline: as §1
[6] = biological target: T2, CDK9/cyclin T1 (Homo sapiens) (UniProt O60563+P50750); test: Inhibition of CDK9/CycT1 (unknown origin) using TAMRA-Rbtide and ATP as substrate at 1 uM after 1 hr; format: protein-complex assay
[7] = biological target: Tyrosine-protein kinase ABL1 (Homo sapiens) (UniProt P00519); test: Inhibition of ABL (unknown origin) at 1 uM
[8] = biological target: RAC-alpha serine/threonine-protein kinase (Homo sapiens) (UniProt P31749); test: Inhibition of AKT1 (unknown origin) at 1 uM
[9] = biological target: Tyrosine-protein kinase receptor UFO (Homo sapiens) (UniProt P30530); test: Inhibition of AXL (unknown origin) at 1 uM
[10] = biological target: Serine/threonine-protein kinase B-raf (Homo sapiens) (UniProt P15056); test: Inhibition of bRAF (unknown origin) at 1 uM
[11] = biological target: Serine/threonine-protein kinase Chk1 (Homo sapiens) (UniProt O14757); test: Inhibition of CHK1 (unknown origin) at 1 uM
[12] = biological target: Mast/stem cell growth factor receptor Kit (Homo sapiens) (UniProt P10721); test: Inhibition of cKIT (unknown origin) at 1 uM
[13] = biological target: Hepatocyte growth factor receptor (Homo sapiens) (UniProt P08581); test: Inhibition of cMET (unknown origin) at 1 uM
[14] = biological target: Tyrosine-protein kinase CSK (Homo sapiens) (UniProt P41240); test: Inhibition of CSK (unknown origin) at 1 uM
[15] = biological target: Epithelial discoidin domain-containing receptor 1 (Homo sapiens) (UniProt Q08345); test: Inhibition of DDR1 (unknown origin) at 1 uM
[16] = biological target: Receptor tyrosine-protein kinase erbB-2 (Homo sapiens) (UniProt P04626); test: Inhibition of ERBB2 (unknown origin) at 1 uM
[17] = biological target: Fibroblast growth factor receptor 3 (Homo sapiens) (UniProt P22607); test: Inhibition of FGFR3 (unknown origin) at 1 uM
Sequence of Fibroblast growth factor receptor 3 (Homo sapiens) (P22607 23-806 limits assumed): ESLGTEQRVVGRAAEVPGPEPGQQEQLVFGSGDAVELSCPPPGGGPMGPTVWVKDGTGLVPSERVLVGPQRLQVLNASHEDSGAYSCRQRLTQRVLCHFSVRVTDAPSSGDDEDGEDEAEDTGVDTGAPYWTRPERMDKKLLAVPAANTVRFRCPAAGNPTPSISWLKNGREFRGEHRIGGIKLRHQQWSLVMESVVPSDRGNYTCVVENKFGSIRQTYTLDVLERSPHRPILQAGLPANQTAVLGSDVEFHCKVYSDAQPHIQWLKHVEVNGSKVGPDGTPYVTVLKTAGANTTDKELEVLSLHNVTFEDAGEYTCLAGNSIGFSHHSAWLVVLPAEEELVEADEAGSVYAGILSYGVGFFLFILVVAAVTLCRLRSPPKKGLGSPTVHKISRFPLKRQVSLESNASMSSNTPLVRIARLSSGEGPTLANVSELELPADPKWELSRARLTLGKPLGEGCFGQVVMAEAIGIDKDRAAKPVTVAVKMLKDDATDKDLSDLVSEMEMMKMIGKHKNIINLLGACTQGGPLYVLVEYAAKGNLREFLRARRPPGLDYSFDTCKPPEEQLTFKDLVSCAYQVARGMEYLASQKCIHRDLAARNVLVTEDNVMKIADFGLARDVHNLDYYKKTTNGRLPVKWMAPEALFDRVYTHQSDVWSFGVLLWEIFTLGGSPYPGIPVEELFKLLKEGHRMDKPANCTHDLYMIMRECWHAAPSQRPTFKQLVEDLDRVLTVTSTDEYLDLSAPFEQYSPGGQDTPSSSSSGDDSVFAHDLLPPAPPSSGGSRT

[18] = biological target: Receptor-type tyrosine-protein kinase FLT3 (Homo sapiens) (UniProt P36888); test: Inhibition of FLT3 (unknown origin) at 1 uM
[19] = biological target: Inhibitor of nuclear factor kappa-B kinase subunit beta (Homo sapiens) (UniProt O14920); test: Inhibition of IKKbeta (unknown origin) at 1 uM
[20] = biological target: Insulin receptor (Homo sapiens) (UniProt P06213); test: Inhibition of INSR (unknown origin) at 1 uM
[21] = biological target: Interleukin-1 receptor-associated kinase 4 (Homo sapiens) (UniProt Q9NWZ3); test: Inhibition of IRAK4 (unknown origin) at 1 uM
Sequence of Interleukin-1 receptor-associated kinase 4 (Homo sapiens) (Q9NWZ3 whole entry): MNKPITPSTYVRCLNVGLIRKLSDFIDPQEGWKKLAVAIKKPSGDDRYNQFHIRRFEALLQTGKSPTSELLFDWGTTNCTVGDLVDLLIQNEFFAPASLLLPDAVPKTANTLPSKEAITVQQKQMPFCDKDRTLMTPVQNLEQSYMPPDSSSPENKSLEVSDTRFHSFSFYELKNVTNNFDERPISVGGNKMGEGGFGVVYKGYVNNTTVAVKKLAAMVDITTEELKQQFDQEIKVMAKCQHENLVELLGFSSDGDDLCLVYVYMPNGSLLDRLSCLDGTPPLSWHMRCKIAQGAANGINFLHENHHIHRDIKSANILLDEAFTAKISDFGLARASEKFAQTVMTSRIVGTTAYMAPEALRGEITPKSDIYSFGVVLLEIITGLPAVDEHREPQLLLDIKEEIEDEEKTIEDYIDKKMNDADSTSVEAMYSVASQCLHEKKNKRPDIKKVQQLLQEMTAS

[22] = biological target: Tyrosine-protein kinase JAK3 (Homo sapiens) (UniProt P52333); test: Inhibition of JAK3 (unknown origin) at 1 uM
[23] = biological target: Serine/threonine-protein kinase mTOR (Homo sapiens) (UniProt P42345); test: Inhibition of mTOR (unknown origin) at 1 uM
[24] = biological target: Serine/threonine-protein kinase PAK 1 (Homo sapiens) (UniProt Q13153); test: Inhibition of PAK1 (unknown origin) at 1 uM
[25] = biological target: Serine/threonine-protein kinase PAK 4 (Homo sapiens) (UniProt O96013); test: Inhibition of PAK4 (unknown origin) at 1 uM
[26] = biological target: Platelet-derived growth factor receptor beta (Homo sapiens) (UniProt P09619); test: Inhibition of PDGFRb (unknown origin) at 1 uM
[27] = biological target: Serine/threonine-protein kinase pim-1 (Homo sapiens) (UniProt P11309); test: Inhibition of PIM1 (unknown origin) at 1 uM
[28] = biological target: Protein kinase C alpha type (Homo sapiens) (UniProt P17252); test: Inhibition of PKCalpha (unknown origin) at 1 uM
[29] = biological target: Proto-oncogene tyrosine-protein kinase receptor Ret (Homo sapiens) (UniProt P07949); test: Inhibition of RET (unknown origin) at 1 uM
[30] = biological target: Rho-associated protein kinase 2 (Homo sapiens) (UniProt O75116); test: Inhibition of ROCK2 (unknown origin) at 1 uM
Sequence of Rho-associated protein kinase 2 (Homo sapiens) (O75116 whole entry, looked up): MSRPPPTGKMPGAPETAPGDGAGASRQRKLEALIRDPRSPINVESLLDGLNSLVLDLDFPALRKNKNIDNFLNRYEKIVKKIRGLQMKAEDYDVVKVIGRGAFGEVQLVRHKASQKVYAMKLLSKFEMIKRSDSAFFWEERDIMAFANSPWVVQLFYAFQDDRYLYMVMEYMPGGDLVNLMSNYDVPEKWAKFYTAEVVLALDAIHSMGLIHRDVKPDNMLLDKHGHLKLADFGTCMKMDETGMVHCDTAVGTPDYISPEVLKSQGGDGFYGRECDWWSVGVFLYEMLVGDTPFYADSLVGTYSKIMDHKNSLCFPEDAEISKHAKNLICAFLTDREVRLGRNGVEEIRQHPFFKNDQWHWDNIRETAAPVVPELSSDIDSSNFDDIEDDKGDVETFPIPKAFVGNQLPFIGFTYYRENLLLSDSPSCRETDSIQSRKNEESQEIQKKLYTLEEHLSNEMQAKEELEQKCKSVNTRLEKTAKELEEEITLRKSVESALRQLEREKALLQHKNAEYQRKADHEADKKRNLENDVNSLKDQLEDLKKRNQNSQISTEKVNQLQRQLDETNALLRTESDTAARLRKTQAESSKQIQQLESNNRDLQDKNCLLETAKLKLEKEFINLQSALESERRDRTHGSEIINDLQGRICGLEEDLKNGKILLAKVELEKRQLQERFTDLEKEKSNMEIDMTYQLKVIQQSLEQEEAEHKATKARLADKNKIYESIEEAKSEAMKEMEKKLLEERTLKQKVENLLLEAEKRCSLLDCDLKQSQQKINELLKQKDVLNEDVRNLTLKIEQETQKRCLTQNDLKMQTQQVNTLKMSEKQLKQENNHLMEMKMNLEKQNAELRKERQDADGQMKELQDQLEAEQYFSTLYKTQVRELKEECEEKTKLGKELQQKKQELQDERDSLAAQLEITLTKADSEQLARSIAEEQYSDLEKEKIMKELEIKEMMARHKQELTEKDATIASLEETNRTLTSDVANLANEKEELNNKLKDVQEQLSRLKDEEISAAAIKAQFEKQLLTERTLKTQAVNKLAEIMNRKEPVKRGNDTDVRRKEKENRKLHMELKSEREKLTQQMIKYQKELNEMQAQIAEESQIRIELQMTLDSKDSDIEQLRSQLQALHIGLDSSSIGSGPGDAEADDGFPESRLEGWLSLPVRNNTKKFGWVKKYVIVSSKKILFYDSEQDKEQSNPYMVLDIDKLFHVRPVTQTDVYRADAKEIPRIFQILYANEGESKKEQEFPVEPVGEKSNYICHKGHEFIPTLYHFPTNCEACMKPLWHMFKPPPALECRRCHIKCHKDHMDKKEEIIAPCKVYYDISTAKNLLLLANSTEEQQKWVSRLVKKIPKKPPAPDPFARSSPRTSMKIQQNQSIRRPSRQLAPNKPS

[31] = biological target: Proto-oncogene tyrosine-protein kinase Src (Homo sapiens) (UniProt P12931); test: Inhibition of SRC (unknown origin) at 1 uM
[32] = biological target: Tyrosine-protein kinase SYK (Homo sapiens) (UniProt P43405); test: Inhibition of SYK (unknown origin) at 1 uM
[33] = biological target: Angiopoietin-1 receptor (Homo sapiens) (UniProt Q02763); test: Inhibition of TIE2 (unknown origin) at 1 uM
[34] = biological target: High affinity nerve growth factor receptor (Homo sapiens) (UniProt P04629); test: Inhibition of TrkA (unknown origin) at 1 uM
[35] = biological target: Vascular endothelial growth factor receptor 2 (Homo sapiens) (UniProt P35968); test: Inhibition of VEGFR2 (unknown origin) at 1 uM
Sequence of Vascular endothelial growth factor receptor 2 (Homo sapiens) (P35968 whole entry): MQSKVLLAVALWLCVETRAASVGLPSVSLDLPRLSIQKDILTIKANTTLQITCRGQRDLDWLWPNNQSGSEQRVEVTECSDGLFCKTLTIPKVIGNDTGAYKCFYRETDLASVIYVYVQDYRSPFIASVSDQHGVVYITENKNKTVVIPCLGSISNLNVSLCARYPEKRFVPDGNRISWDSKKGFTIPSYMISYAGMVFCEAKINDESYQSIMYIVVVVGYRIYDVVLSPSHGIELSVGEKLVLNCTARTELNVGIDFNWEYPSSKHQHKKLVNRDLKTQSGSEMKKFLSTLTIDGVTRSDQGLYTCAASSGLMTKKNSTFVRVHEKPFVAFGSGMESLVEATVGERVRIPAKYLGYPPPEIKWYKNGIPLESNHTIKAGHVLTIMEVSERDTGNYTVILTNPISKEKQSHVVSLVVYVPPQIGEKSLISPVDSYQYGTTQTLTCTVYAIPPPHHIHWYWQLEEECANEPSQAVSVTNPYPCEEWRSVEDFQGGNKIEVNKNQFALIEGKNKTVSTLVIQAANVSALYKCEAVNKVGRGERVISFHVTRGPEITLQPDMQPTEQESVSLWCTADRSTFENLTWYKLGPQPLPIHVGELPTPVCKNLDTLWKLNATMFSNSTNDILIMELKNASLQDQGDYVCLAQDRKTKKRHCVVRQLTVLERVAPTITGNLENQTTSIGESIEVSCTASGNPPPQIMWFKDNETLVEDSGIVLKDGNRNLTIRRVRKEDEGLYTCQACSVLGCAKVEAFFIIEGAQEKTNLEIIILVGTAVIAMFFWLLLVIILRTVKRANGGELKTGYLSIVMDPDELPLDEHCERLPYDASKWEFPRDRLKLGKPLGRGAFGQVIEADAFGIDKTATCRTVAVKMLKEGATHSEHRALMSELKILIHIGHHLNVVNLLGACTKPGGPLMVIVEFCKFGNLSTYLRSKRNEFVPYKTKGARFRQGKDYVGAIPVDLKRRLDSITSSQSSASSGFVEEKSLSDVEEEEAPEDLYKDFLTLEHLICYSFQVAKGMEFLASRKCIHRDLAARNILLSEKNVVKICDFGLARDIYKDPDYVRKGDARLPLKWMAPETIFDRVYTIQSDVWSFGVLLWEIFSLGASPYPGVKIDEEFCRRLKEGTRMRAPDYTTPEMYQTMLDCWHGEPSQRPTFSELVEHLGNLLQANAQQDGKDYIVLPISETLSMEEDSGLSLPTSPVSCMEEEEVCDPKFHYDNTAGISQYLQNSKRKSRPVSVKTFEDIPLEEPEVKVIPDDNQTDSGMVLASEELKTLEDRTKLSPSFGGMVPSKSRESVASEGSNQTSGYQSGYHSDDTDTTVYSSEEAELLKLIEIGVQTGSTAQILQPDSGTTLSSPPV

[36] = Cytotoxicity against human MT4 cells assessed as cell viability at 2500 nM after 7 days by MTT assay relative to control; format: cell-based; details: read-out: Activity
Outline: (§2)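 MT4 cells (2−3 × 10⁴/well) in RPMI1640 with 10% FCS, penicillin and streptomycin, exposed to compound at 2500 or 1250 nM for 7 days at 37 °C, 5% CO2. MTT added for 4 h, supernatant removed, formazan dissolved in DMSO, absorbance read at 540 nm. Viability expressed relative to untreated cells (100%).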

[37] = Cytotoxicity against human MT4 cells assessed as cell viability at 1250 nM after 7 days by MTT assay relative to control; format: cell-based; details: read-out: Activity; outline: as §2
[38] = system: Human immunodeficiency virus 1; test: Antiviral activity against HIV1 HTLV-3B infected in human MT4 cells assessed as inhibition of virus proliferation by measuring host cell viability at 1250 nM relative to control; format: functional
Outline: (§3)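 HIV-1 HTLV-IIIB (3400 TCID50/mL per well; titre set by virus yield assay) infected MT4 cells, 2−3 × 10⁴/well in RPMI1640 with 10% FCS, penicillin and streptomycin, cultured as for the 7-day viability assay (37 °C, 5% CO2). Test compounds were at 1250 nM and AZT control at 25 nM. Read-out was MTT (4 h, DMSO, A540), given relative to infected untreated cells (100%).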

[39] = biological target: T2, CDK9/cyclin T1 (Homo sapiens); test: Competitive inhibition of CDK9/CycT1 (unknown origin) using ATP as substrate; format: protein-complex assay
Outline: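 Kinase inhibition measured with inhibitor held constant at 260 nM across five ATP concentrations, printed as 1.33, 4, 12 (K_mATP), 36 and 108 […]. Ki taken from measured IC50 via the Cheng−Prusoff equation, with the IC50/Ki ratio compared across ATP levels.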

[40] = system: Human immunodeficiency virus 1; test: Antiviral activity against HIV1 HTLV-3B infected in human MT4 cells assessed as inhibition of virus proliferation by measuring host cell viability at 25 nM relative to control; format: functional; outline: as §3
[41] = biological target: Interleukin-1 receptor-associated kinase 3 (Homo sapiens) (UniProt Q9Y616); test: Binding to IRAK3 (unknown origin) at 1 uM

T1 sequence (O60563 whole entry): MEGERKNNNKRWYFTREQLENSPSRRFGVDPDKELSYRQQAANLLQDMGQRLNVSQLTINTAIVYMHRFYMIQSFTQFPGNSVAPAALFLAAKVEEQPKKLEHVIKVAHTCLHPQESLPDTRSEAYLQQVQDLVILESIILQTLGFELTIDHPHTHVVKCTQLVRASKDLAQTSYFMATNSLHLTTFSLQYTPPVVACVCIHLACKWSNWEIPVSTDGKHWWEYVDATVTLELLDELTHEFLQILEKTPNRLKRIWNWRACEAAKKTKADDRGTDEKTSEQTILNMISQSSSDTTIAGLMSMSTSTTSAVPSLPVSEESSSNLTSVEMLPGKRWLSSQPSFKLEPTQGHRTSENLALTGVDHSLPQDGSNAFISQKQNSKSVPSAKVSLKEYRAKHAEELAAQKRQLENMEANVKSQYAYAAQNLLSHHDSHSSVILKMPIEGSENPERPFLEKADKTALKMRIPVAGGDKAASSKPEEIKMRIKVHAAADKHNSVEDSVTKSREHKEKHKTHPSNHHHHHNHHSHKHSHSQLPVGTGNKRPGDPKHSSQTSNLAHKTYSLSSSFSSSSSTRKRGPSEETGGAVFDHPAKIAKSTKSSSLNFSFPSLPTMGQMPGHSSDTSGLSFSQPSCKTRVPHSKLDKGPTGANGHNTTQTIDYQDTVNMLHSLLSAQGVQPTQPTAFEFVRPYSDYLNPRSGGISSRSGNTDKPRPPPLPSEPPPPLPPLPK
T1 sequence (P50750 whole entry): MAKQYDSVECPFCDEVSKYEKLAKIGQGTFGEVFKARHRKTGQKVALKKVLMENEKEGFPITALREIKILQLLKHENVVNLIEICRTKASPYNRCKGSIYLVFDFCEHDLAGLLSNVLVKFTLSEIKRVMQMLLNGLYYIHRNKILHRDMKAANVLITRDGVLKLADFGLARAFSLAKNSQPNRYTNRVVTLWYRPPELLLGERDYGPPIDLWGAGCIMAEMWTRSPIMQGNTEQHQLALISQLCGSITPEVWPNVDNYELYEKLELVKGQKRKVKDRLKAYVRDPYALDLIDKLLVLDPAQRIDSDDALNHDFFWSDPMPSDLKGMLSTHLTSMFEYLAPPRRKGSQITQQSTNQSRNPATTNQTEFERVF

IC50 (CDK9/cyclin T1 [1]): 30 nM
Structure (SMILES): COc1ccccc1-c1cc(Nc2ccc(C)c(NS(C)(=O)=O)c2)ncn1

IC50 (CDK9/cyclin T1 [2]): 170 nM
Structure (SMILES): COc1ccccc1-c1cc(Nc2cccc(NS(N)(=O)=O)c2)ncn1

IC50 (CDK9/cyclin T1 [1]): 52 nM
Structure (SMILES): COc1ccccc1-c1cc(Nc2cccc(S(N)(=O)=O)c2)ncn1

IC50 (CDK9/cyclin T1 [3]): 327 nM
inhibition [4]: 18%
inhibition [5]: 22%
inhibition [6]: 96%
Structure (SMILES): CCOP(=O)(CC)Cc1cccc(Nc2cc(-c3cccc(N)c3)ncn2)c1 (stereo not drawn)

IC50 (CDK9/cyclin T1 [2]): 129 nM
Structure (SMILES): Cc1ccc(Nc2cc(-c3cccc(N)c3)ncn2)cc1NS(C)(=O)=O

Structure (SMILES): CCCP(=O)(Cc1cccc(Nc2cc(-c3ccccc3OC)ncn2)c1)OCC (stereo not drawn)
IC50 (CDK9/cyclin T1 [3]): 296 nM
inhibition [4]: 23%
inhibition [5]: 14%
inhibition [6]: 95%
inhibition [7]: 9%
inhibition [8]: -1%
inhibition [9]: 7%
inhibition [10]: 5%
inhibition [11]: 14%
inhibition [12]: 16%
inhibition [13]: 6%
inhibition [14]: 14%
inhibition [15]: 7%
inhibition [16]: 5%
inhibition [17]: 1%
inhibition [18]: 6%
inhibition [19]: 7%
inhibition [20]: 2%
inhibition [21]: 9%
inhibition [22]: 0%
inhibition [23]: 9%
inhibition [24]: 10%
inhibition [25]: 19%
inhibition [26]: 2%
inhibition [27]: -2%
inhibition [28]: 9%
inhibition [29]: 16%
inhibition [30]: 7%
inhibition [31]: 4%
inhibition [32]: -1%
inhibition [33]: 5%
inhibition [34]: -1%
inhibition [35]: 6%
viability at 168 h, 2.5 µM [36]: 81%
viability at 168 h, 1.25 µM [37]: 66%
Host cell viability relative to infected untreated cells [38]: 131%
competitive inhibition (qualitative) [39]: Active

Structure (SMILES): Cc1cn([C@H]2C[C@H](N=[N+]=[N-])[C@@H](CO)O2)c(=O)[nH]c1=O [ZIDOVUDINE]
Activity [40]: 132%

Structure (SMILES): CCCP(=O)(O)Cc1cccc(Nc2cc(-c3ccccc3OCc3ccccc3)ncn2)c1
IC50 (CDK9/cyclin T1 [3]): 142 nM
viability at 168 h, 2.5 µM [36]: 141%
viability at 168 h, 1.25 µM [37]: 158%
Host cell viability relative to infected untreated cells [38]: 141%
residual activity [41]: 18%

Structure (SMILES): CCOP(=O)(CC)Cc1cccc(Nc2cc(-c3ccccc3OC)ncn2)c1 (stereo not drawn)
IC50 (CDK9/cyclin T1 [3]): 197 nM
inhibition [4]: 36%
inhibition [5]: 24%
inhibition [6]: 98%
inhibition [7]: 20%
inhibition [8]: 11%
inhibition [9]: 21%
inhibition [10]: 0%
inhibition [11]: 12%
inhibition [12]: 28%
inhibition [13]: 22%
inhibition [14]: 24%
inhibition [15]: 13%
inhibition [16]: 11%
inhibition [17]: 8%
inhibition [18]: 12%
inhibition [19]: 15%
inhibition [20]: 12%
inhibition [21]: 16%
inhibition [22]: 9%
inhibition [23]: 3%
inhibition [24]: 20%
inhibition [25]: 25%
inhibition [26]: 18%
inhibition [27]: 8%
inhibition [28]: 8%
inhibition [29]: 34%
inhibition [30]: 14%
inhibition [31]: 18%
inhibition [32]: 8%
inhibition [33]: 10%
inhibition [34]: 8%
inhibition [35]: 11%
viability at 168 h, 2.5 µM [36]: 94%
viability at 168 h, 1.25 µM [37]: 94%
Host cell viability relative to infected untreated cells [38]: 105%
competitive inhibition (qualitative) [39]: Active

— ChEMBL document CHEMBL3259517, “Synthesis and evaluation of phosphorus containing, specific CDK9/CycT1 inhibitors” (J Med Chem, 2014)
